Here are results for three molecules from paper PMC3105124 (Brain research, 2011).

Where two headings read alike, the source gives them in different places. Marks after values point to notes of the source that are not given here.

Series [1] relates to L5/L6 spinal nerve ligated male Sprague Dawley rats. The series is described as follows: Mechanical hypersensitivity. The class given is in vivo, rat. The settings on record: for AUC, paw withdrawal threshold (mechanical): vehicle AUC=22.07 ± 3.02.
The test system is the same in series [2]. Description: Thermal hypersensitivity. In kind it is in vivo, rat. The settings on record: for AUC, paw withdrawal latency (thermal): vehicle AUC=55.52 ± 2.74; for effect on thermal hyperalgesia compared to vehicle or post injury baseline: morphine (10 mg), all time-points and total AUC.
For series [3], the system named is male Sprague Dawley rats. In kind it is in vivo, rat. The method, boiled down:
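CCK-8sulf (30 ng/0.5 μL, in water) went into the RVM 10 min before. Naloxone (10 mg/kg sc, saline) was given 20 min before. Radiant heat to the plantar hind paw gave withdrawal latency, compared with baseline.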

For series [4], the system named is sham-operated male Sprague Dawley rats. The series is described as follows: Thermal paw withdrawal latency in sham-operated animals, intrathecal. The settings on record: 45 min time point. The class given is in vivo, rat. An outline of the steps: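 Sham rats had the L5/L6 nerves exposed without ligation, then 5–7 days recovery. An intrathecal catheter ending at the lumbar cord was placed under ketamine/xylazine, with 5–7 days recovery. Test compound in 33% EtOH/water was injected in 5 μL with a 9 μL saline flush. Radiant heat was focused on the ipsilateral hind paw, and latencies were read blinded every 15 min for 60 min. In crossovers, vehicle rats were redosed ≥5 h later.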

The subject of series [5] is L5/L6 spinal nerve ligated male Sprague Dawley rats. The class given is in vivo, rat.
Series [6] deals with male Sprague Dawley rats. Description: Rotarod test for motor impairment or sedation, intrathecal. In kind it is in vivo, rat. The settings on record: 180 s cutoff.
Another series addresses δ opioid receptor. As to conditions: read-out: Ki at the δ opioid receptor; ref Agnes et al., 2008; cited from earlier work.
In a further series the target is μ opioid receptor. The settings on record: read-out: Ki at the μ opioid receptor; ref Agnes et al., 2008; cited from earlier work.
For another series, the target named is CCK-1 receptor. As to conditions: read-out: Ki at the CCK-1 receptor; ref Agnes et al., 2008; cited from earlier work.
The target in another series is CCK-2 receptor. As to conditions: read-out: Ki at the CCK-2 receptor; ref Agnes et al., 2008; cited from earlier work.
The subject of the next series is delta opioid receptor. The settings on record: ref Agnes et al., 2008; Hruby et al., 2003; cited from earlier work.
The subject of another series is mu opioid receptor. The settings on record: ref Agnes et al., 2008; Hruby et al., 2003; cited from earlier work.
Series [7] has as its target human δ opioid receptor (hDOR) (Homo sapiens, UniProt P41143). As to conditions: ref Agnes et al., 2008, cited from earlier work.
Series [8] has as its target rat μ opioid receptor (MOR) (Rattus norvegicus, UniProt P33535). The settings on record: ref Agnes et al., 2008, cited from earlier work.
Where [9] appears, read: 30 μg/5μL intrathecal (gabapentin 30 μg).

Sequence of human δ opioid receptor (hDOR) (P41143 whole entry): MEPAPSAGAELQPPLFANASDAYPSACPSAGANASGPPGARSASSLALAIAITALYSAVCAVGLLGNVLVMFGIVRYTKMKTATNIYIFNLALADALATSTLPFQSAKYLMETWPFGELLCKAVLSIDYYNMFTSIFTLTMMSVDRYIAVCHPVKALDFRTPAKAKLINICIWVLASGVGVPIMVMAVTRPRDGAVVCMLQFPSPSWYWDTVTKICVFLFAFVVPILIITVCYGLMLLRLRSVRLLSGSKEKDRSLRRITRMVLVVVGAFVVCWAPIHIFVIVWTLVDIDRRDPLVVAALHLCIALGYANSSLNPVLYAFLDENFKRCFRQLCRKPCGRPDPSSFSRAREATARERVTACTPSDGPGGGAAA
Sequence of rat μ opioid receptor (MOR) (P33535 whole entry): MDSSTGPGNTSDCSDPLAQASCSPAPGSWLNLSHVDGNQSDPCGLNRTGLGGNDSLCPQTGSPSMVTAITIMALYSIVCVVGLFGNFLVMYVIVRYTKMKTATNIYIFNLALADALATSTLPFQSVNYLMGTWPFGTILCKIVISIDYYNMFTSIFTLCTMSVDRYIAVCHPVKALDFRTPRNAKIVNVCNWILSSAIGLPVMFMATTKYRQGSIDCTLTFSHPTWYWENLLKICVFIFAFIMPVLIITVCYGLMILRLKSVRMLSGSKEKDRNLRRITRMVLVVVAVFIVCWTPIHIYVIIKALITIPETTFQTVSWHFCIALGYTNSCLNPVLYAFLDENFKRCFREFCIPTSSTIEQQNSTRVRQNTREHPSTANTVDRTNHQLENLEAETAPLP

As to `NCC1(CC(=O)O)CCCCC1` [gabapentin, reference compound], the “AUC, paw withdrawal threshold (mechanical)” value in series [1] (setting [9]) is listed as 25.97 ± 6.68. Besides, in series [2] (gabapentin (30 mg) intrathecal), the “AUC, paw withdrawal latency (thermal)” value is given as 104.72 ± 11.01 and the “effect on thermal hyperalgesia compared to vehicle or post injury baseline” value was “significant efficacy”.

Take `CN1CC[C@]23c4c5ccc(O)c4O[C@H]2[C@@H](O)C=C[C@H]3[C@H]1C5` [morphine, reference compound]: the “effect on thermal hyperalgesia compared to vehicle or post injury baseline” value in series [2] (gabapentin (30 mg) intrathecal) is “significant efficacy”. Also, the “Paw Withdrawal Latency (Sec ± SEM)” value with male Sprague Dawley rats [3] (RVM 60 ng/0.5μl with pretreatment (−20min) of naloxone (subcutaneous; 10mg/kg)) was 18.70** Sec.

As to “H-Tyr^1-DNle^2-Gly^3-Trp^4-Nle^5-Asp^6-Phe^7-NH2 [RSA 504]”, the “attenuation of mechanical hypersensitivity compared to vehicle” value in [1] (3 μg/5μL intrathecal) is recorded as “No significance”; in series [1] (10 μg/5μL and 30 μg/5μL intrathecal (RSA 504: 30 min; RSA 601: all time points)), “significant attenuation”. Further, in [1] (3 μg/5μL intrathecal, 15, 30 and 45 min post administration), the “attenuation of mechanical hypersensitivity compared to post-injury baseline” value is “Significant attenuation”. For the same molecule, the “AUC, paw withdrawal threshold (mechanical)” value in series [1] (3 μg/5μL intrathecal) is listed as 32.53 ± 4.39; in [1] (10 μg/5μL intrathecal (morphine 10 μg)), 39.38 ± 3.17; in [1] (setting [9]), 44.80 ± 4.93. In addition, the “A50, antiallodynic dose response curve” value in [1] (intrathecal, peak effect 30 min, day 7 after SNL, von Frey) was 4.67 μg/5μL. The “attenuation of thermal hyperalgesia compared to vehicle” value in series [2] (1 μg/5μL intrathecal) is listed as “did not produce a significant effect”. In addition, the “attenuation of thermal hyperalgesia compared to vehicle and post-injury baseline” value in series [2] (10 μg/5μL and 30 μg/5μL intrathecal, 30 min time point) is “significantly attenuated”. Also, the entries for the “AUC, paw withdrawal latency (thermal)” value in [2] (10 μg/5μL intrathecal) and in series [2] (30 μg/5μL intrathecal) were 83.61 ± 6.40 and 111.10 ± 7.97, respectively. The “A50, antihyperalgesic dose response curve” value in series [2] (intrathecal, peak effect 30 min, day 7 after SNL) was 6.09 μg/5μL. Moreover, in series [4], the “paw withdrawal latencies in sham animals” value is listed as “significantly increased”. Besides, the “antinociceptive tolerance (day 7 A50 compared to day one)” value in series [5] (intrathecal administration over 7 days) is listed as “not significantly different”. Also, the “A50, reconstructed antihyperalgesic dose response curve, day 7” value in [5] (intrathecal, 30 min, day 7 after 30 μg/5μL/day for 6 days (14 days after SNL)) was determined as 6.45 μg/5μL. Further, the “A50, antihyperalgesic dose response curve, day one” value in series [5] (intrathecal, 30 min, treatment day 1 (7 days after SNL)) came out at 5.89 μg/5μL. Also, the “motor impairment or sedation on the rotarod” value in the series with male Sprague Dawley rats [6] is recorded as “did not result in motor impairment”. Moreover, the “Paw Withdrawal Latency (Sec ± SEM)” value in the series on male Sprague Dawley rats [3] (RVM 60 ng/0.5μl with pre-administration (−10min) of CCK-8sulf (RVM; 30 ng/0.5 μL)) is given as 22.35^† Sec. In addition, the “effect on CCK-8 induced thermal hypersensitivity” value in the series with male Sprague Dawley rats [3] (RVM administration, effect not significantly attenuated by naloxone) was “reversed the CCK-8 hypersensitivity”. Besides, the Ki is 23 nM at δ opioid receptor, 27 nM at μ opioid receptor, 11.2 nM at CCK-1 receptor and 16 nM at CCK-2 receptor. Moreover, the “in vitro activity in the MVD for delta opioid receptor activity” value in the series with delta opioid receptor is on record as 23 nM. Also, the “in vitro activity in GPI for mu opioid receptor activity” value in the series on mu opioid receptor is 210 nM. Besides, the results for the concentration for a half-maximal effect (EC50) in series [7] (read-out: EC50 in GTP-γ-S binding assay at hDOR) and in series [8] (read-out: EC50 in GTP-γ-S binding assay at MOR) were 5.5 nM and 0.47 nM, respectively. The “Emax in GTP-γ-S binding assay at hDOR” value in series [7] was 81 nM. For the same molecule, the “Emax in GTP-γ-S binding assay at MOR” value in series [8] is given as 110 nM.
